Measured values published in ChEMBL document CHEMBL5096231, “Covalently Conjugated NOD2/TLR7 Agonists Are Potent and Versatile Immune Potentiators” (J Med Chem, 2022).
The source made the active and inactive calls. No cut-off for these calls is given here.

How the values were obtained:
RAW-Blue = assay: Activation of NF-kappaB transcriptional activity in mouse RAW-Blue cells expressing NOD2 and TLR7 at 1 uM incubated for 18 hrs by quanti-blue/SEAP-based spectrophotometry analysis; type: cell-based; conditions: filed as activator
In short: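 RAW-Blue cells pretreated 1 h with NOD2 antagonist SG84 (5 μM), TLR7 antagonist M5049 (1 μM), both, or neither, then given compound or 0.1% DMSO vehicle; 18 h at 37 °C, 5% CO2 in growth medium without Normocin/Zeocin. Supernatant mixed with QUANTI-Blue for 2 h at 37 °C, SEAP read at 630 nm. Activity relative to vehicle; three independent experiments, mean ± SEM.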

CD8-positive T cell [1] = assay: (§1) Induction of mouse ovalbumin specific CD8-positive T cell activation assessed as increase in IL-6 expression at 1 uM preincubated for 18 hrs with mouse BDMC cells in presence of ovalbumin followed by washout and further coincubated with CD4+ T cells and measured after 72 hrs; type: functional, cell-based
In short: (§2)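 Supernatants taken after the 72 h coculture of washed BMDCs (18 h pretreatment with 1 μM compound, LPS 1 μg/mL or vehicle, plus OVA 50 μg/mL) with OT-II CD4+ or OT-I CD8+ T cells. Cytokines measured by mouse Th1/Th2/Th17 cytometric bead array. Duplicates of two independent experiments, mean ± SEM.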

PBMC [2] = assay: Immunostimulatory activity in human PBMC cells assessed as increase in IL-8 production at 1 uM incubated for 18 hrs by flow cytometry analysis; type: functional, cell-based
In short: (§3)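 PBMCs at 1 × 10^6 cells/mL treated with compound (1 μM), LPS (1 μg/mL) or 0.1% DMSO vehicle; cell-free supernatants collected after 18 h at 37 °C, 5% CO2. Cytokines quantified by human inflammatory cytokine bead array on flow cytometry with recombinant standard curves. Four independent experiments, mean ± SEM.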

CD4+ve Th [3] = assay: (§4) Induction of mouse ovalbumin specific CD4+ T cell activation assessed as increase in IL-6 expression at 1 uM preincubated for 18 hrs with mouse BDMC cells in presence of ovalbumin followed by washout and further coincubated with CD4+ T cells and measured after 72 hrs; type: functional, cell-based; in short: as §2
PBMC [4] = assay: Upregulation of CXCL9 gene transcription in human PBMC cells at 1 uM incubated for 18 hrs by KEGG analysis; type: functional, cell-based
In short: (§5)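 PBMCs from three donors (2 × 10^6 cells/mL) exposed to 1 μM compound or 0.1% DMSO for 18 h at 37 °C. mRNA isolated, amplified, sequenced. DESeq2 differential expression, FDR <0.05 and fold change >2 or <0.5 versus vehicle; gene lists used for Metascape/KEGG enrichment.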

K562 = assay: Cytotoxicity against human K562 cells cocultured with human PBMC cells assessed as inhibition of cell proliferation at 0.01 to 1 uM incubated with PBMC cells for 18 hrs followed by co-incubation with K562 cells for 4 hrs by SYTOX blue staining based flow cytometric analysis; type: functional; conditions: dose 0.01-1 µM
In short: (§6)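 Human PBMCs (Ficoll-isolated, healthy donors) pretreated 18 h in duplicate with compound (1 nM–1 μM) or 0.1% DMSO. CFSE-labelled K562 or MEC1 target cells then added, effector:target 40:1, 4 h at 37 °C. Sytox blue staining, flow cytometry; CFSE+Sytox+ cells counted as dead. Expressed relative to vehicle; three independent experiments, mean ± SEM.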

PBMC [5] = assay: Upregulation of CXCL11 gene transcription in human PBMC cells at 1 uM incubated for 18 hrs by KEGG analysis; type: functional, cell-based; in short: as §5
PBMC [6] = assay: Upregulation of IL-22 gene transcription in human PBMC cells at 1 uM incubated for 18 hrs by KEGG analysis; type: functional, cell-based; in short: as §5
[7] = as §4, with “increase in CD25 expression at” for “increase in IL-6 expression at”, “72 hrs by flow cytometry analysis (reference value: 10.9%)” for “72 hrs”; type: functional, CD4+ve Th
In short: (§7)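 C57BL/6 BMDCs (GM-CSF 7 days, >90% CD11c+) pulsed 18 h with 1 μM compound, LPS 1 μg/mL or 0.1% DMSO plus OVA 50 μg/mL, washed. 1 × 10^4 BMDCs cocultured 72 h with 5 × 10^4 CFSE-labelled OT-II CD4+ or OT-I CD8+ T cells. Flow: live Thy1.2+ CD4+ or CD8+ cells scored as CD25+ CFSElow. Duplicates of two experiments.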

[8] = Cytotoxicity against HEK-Blue hNOD2 cells assessed as reduction in metabolic activity at 10 uM incubated for 18 hrs by MTS assay; type: toxicity, cell-based; conditions: human, hek-blue hnod2, 18 h
In short: (§8)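 Cells (HEK-Blue NOD2, RAW-Blue or freshly isolated human PBMCs) seeded in duplicate and exposed to 10 μM compound or 0.1% DMSO vehicle for 18 h at 37 °C, 5% CO2. Metabolic activity then measured by CellTiter 96 AQueous One (MTS) assay.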

PBMC [9] = assay: Upregulation of IL12A gene transcription in human PBMC cells at 1 uM incubated for 18 hrs by KEGG analysis; type: functional, cell-based; in short: as §5
Mus musculus [10] = assay: Immuno-adjuvant activity in NIH/OlaHsd mouse assessed as increase in ovalbumin specific Th2 associated IgG1 production in sera at 50 ug, sc administered on day 0 and as booster dose on day 21 and 28 measured 7 days post last dose by ELISA; type: functional, organism-based; conditions: dose 50.0 µg, time 35.0 day
CD8-positive T cell [11] = assay: Induction of mouse ovalbumin specific CD8-positive T cell activation assessed as increase in IL-17A expression at 1 uM preincubated for 18 hrs with mouse BDMC cells in presence of ovalbumin followed by washout and further coincubated with CD4+ T cells and measured after 72 hrs; type: functional, cell-based; in short: as §2
PBMC [12] = assay: Immunostimulatory activity in human PBMC cells assessed as increase in IL-10 production at 1 uM incubated for 18 hrs by flow cytometry analysis; type: functional, cell-based; in short: as §3
[13] = Induction of activation of human CD56+ CD3- NK cells co-cultured with human PBMC cells assessed as increase in CD107a expression at 1 uM incubated for 24 hrs by flow cytometry analysis (reference value: 1.5%); type: functional, Natural killer cell
CD4+ve Th [14] = assay: Induction of mouse ovalbumin specific CD4+ T cell activation assessed as increase in TNF expression at 1 uM preincubated for 18 hrs with mouse BDMC cells in presence of ovalbumin followed by washout and further coincubated with CD4+ T cells and measured after 72 hrs; type: functional, cell-based; in short: as §2
PBMC [15] = assay: Upregulation of IL-17A gene transcription in human PBMC cells at 1 uM incubated for 18 hrs by KEGG analysis; type: functional, cell-based; in short: as §5
PBMC [16] = assay: Upregulation of CXCL10 gene transcription in human PBMC cells at 1 uM incubated for 18 hrs by KEGG analysis; type: functional, cell-based; in short: as §5
PBMC [17] = assay: Upregulation of IL-17F gene transcription in human PBMC cells at 1 uM incubated for 18 hrs by KEGG analysis; type: functional, cell-based; in short: as §5
PBMC [18] = assay: Immunostimulatory activity in human PBMC cells assessed as increase in IL-1beta production at 1 uM incubated for 18 hrs by flow cytometry analysis; type: functional, cell-based; in short: as §3
PBMC [19] = assay: Immunostimulatory activity in human PBMC cells assessed as increase in IL12p70 production at 1 uM incubated for 18 hrs by flow cytometry analysis; type: functional, cell-based; in short: as §3
PBMC [20] = assay: Upregulation of IL12B gene transcription in human PBMC cells at 1 uM incubated for 18 hrs by KEGG analysis; type: functional, cell-based; in short: as §5
CD4+ve Th [21] = assay: Induction of mouse ovalbumin specific CD4+ T cell activation assessed as increase in IL-17A expression at 1 uM preincubated for 18 hrs with mouse BDMC cells in presence of ovalbumin followed by washout and further coincubated with CD4+ T cells and measured after 72 hrs; type: functional, cell-based; in short: as §2
CD4+ve Th [22] = assay: Induction of mouse ovalbumin specific CD4+ T cell activation assessed as increase in IFN-gamma expression at 1 uM preincubated for 18 hrs with mouse BDMC cells in presence of ovalbumin followed by washout and further coincubated with CD4+ T cells and measured after 72 hrs; type: functional, cell-based; in short: as §2
CD8-positive T cell [23] = assay: Induction of mouse ovalbumin specific CD8-positive T cell activation assessed as increase in IFN-gamma expression at 1 uM preincubated for 18 hrs with mouse BDMC cells in presence of ovalbumin followed by washout and further coincubated […] and measured after 72 hrs; type: functional, cell-based; in short: as §2
[24] = Induction of activation of human CD56+ CD3- NK cells co-cultured with human PBMC cells assessed as increase in CD69 expression at 1 uM incubated for 24 hrs by flow cytometry analysis (reference value: 2.7%); type: functional, Natural killer cell
PBMC [25] = assay: Upregulation of IL-26 gene transcription in human PBMC cells at 1 uM incubated for 18 hrs by KEGG analysis; type: functional, cell-based; in short: as §5
PBMC [26] = assay: Upregulation of IFN-gamma gene transcription in human PBMC cells at 1 uM incubated for 18 hrs by KEGG analysis; type: functional, cell-based; in short: as §5
[27] = Cytotoxicity against mouse RAW-Blue cells assessed as reduction in metabolic activity at 10 uM incubated for 18 hrs by MTS assay; type: toxicity, cell-based; in short: as §8
Mus musculus [28] = assay: Immuno-adjuvant activity in NIH/OlaHsd mouse assessed as increase in ovalbumin specific Th1 associated IgG2a production in sera at 50 ug, sc administered on day 0 and as booster dose on day 21 and 28 measured 7 days post last dose by ELISA; type: functional, organism-based; conditions: dose 50.0 µg, time 35.0 day
[29] = Cytotoxicity against human PBMC cells assessed as reduction in metabolic activity at 10 uM incubated for 18 hrs by MTS assay; type: toxicity, cell-based; in short: as §8
[30] = Induction of activation of human CD56+ CD3- NK cells co-cultured with human PBMC cells assessed as increase in IFN-gamma expression at 1 uM incubated for 24 hrs by flow cytometry analysis (reference value: 0.04%); type: functional, Natural killer cell
PBMC [31] = assay: Immunostimulatory activity in human PBMC cells assessed as increase in IL-6 production at 1 uM incubated for 18 hrs by flow cytometry analysis; type: functional, cell-based; in short: as §3
PBMC [32] = assay: Upregulation of Tbx21 gene transcription in human PBMC cells at 1 uM incubated for 18 hrs by KEGG analysis; type: functional, cell-based; in short: as §5
MEC1 = assay: Cytotoxicity against human MEC1 cells cocultured with human PBMC cells assessed as inhibition of cell proliferation at 0.01 to 1 uM incubated with PBMC cells for 18 hrs followed by co-incubation with MEC-1 cells for 4 hrs by SYTOX blue staining based flow cytometric analysis; type: functional; conditions: dose 0.01-1 µM; in short: as §6
Mus musculus [33] = assay: Immuno-adjuvant activity in NIH/OlaHsd mouse assessed as increase in ovalbumin specific IgG production in sera at 50 ug, sc administered on day 0 and as booster dose on day 21 and 28 measured 7 days post last dose by ELISA; type: functional, organism-based; conditions: dose 50.0 µg, time 35.0 day
CD8-positive T cell [34] = assay: Induction of mouse ovalbumin specific CD8-positive T cell activation assessed as increase in TNF expression at 1 uM preincubated for 18 hrs with mouse BDMC cells in presence of ovalbumin followed by washout and further coincubated with CD4+ T cells and measured after 72 hrs; type: functional, cell-based; in short: as §2
[35] = as §1, with “increase in CD25 expression at” for “increase in IL-6 expression at”, “72 hrs by flow cytometry analysis (reference value: 12.6%)” for “72 hrs”; type: functional; in short: as §7
PBMC [36] = assay: Immunostimulatory activity in human PBMC cells assessed as increase in TNF production at 1 uM incubated for 18 hrs by flow cytometry analysis; type: functional, cell-based; in short: as §3

## CCCCOc1nc(N)c2nc(O)n(Cc3ccc(C(=O)NCCOCCNC(=O)CC[C@@H](NC(=O)[C@@H](NC(=O)CNC(=O)/C=C/c4ccc(O)c(OC)c4)C(C)C)C(=O)OCC)cc3)c2n1
RAW-Blue
  Activity: Active
CD8-positive T cell [1]
  Activity: Active
PBMC [2]
  Activity: Active
CD4+ve Th [3]
  Activity: Active
PBMC [4]
  Activity: Active
K562
  Activity: Active
PBMC [5]
  Activity: Active
PBMC [6]
  Activity: Active
[7]
  Activity: 28.9%
[8]
  Activity: Non-Toxic
PBMC [9]
  Activity: Active
Mus musculus [10]
  Activity: Active
CD8-positive T cell [11]
  Activity: Active
PBMC [12]
  Activity: Active
[13]
  Activity: 4.7%
CD4+ve Th [14]
  Activity: Active
PBMC [15]
  Activity: Active
PBMC [16]
  Activity: Active
PBMC [17]
  Activity: Active
PBMC [18]
  Activity: Active
PBMC [19]
  Activity: Active
PBMC [20]
  Activity: Active
CD4+ve Th [21]
  Activity: Active
CD4+ve Th [22]
  Activity: Active
CD8-positive T cell [23]
  Activity: Active
[24]
  Activity: 93%
PBMC [25]
  Activity: Active
PBMC [26]
  Activity: Active
[27]
  Activity: Non-Toxic
Mus musculus [28]
  Activity: Active
[29]
  Activity: Non-Toxic
[30]
  Activity: 4.5%
PBMC [31]
  Activity: Active
PBMC [32]
  Activity: Active
MEC1
  Activity: Active
Mus musculus [33]
  Activity: Active
CD8-positive T cell [34]
  Activity: Active
[35]
  Activity: 54.5%
PBMC [36]
  Activity: Active

## CCCCOc1nc(N)c2nc(O)n(Cc3ccc(C(=O)O)cc3)c2n1
[7]
  Activity: 25.8%
[8]
  Activity: Non-Toxic
[13]
  Activity: 1.7%
[24]
  Activity: 3.3%
[27]
  Activity: Non-Toxic
[29]
  Activity: Non-Toxic
[30]
  Activity: 0.05%
[35]
  Activity: 17.6%
